Assay results as given in PubChem BioAssay AID623897 (Broad Institute, 2012).
“And” between values parts separate entries of the source, which are not always exact repeats. Equal values may be shown once. The source made the active and inactive calls.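 Rule for the calls: active = fitted AC50 at or below twice the top valid tested dose for that sample, with falling signal; inconclusive = flat curve with 30 to 70% inhibition, or poor fit; inactive = the rest.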

Tested on: not listed separately
Test: growth inhibition of C. albicans CaCi-17, confirmation, retest at dose, dry powder, set 2 (AID 623897)
Details: C. albicans CaCi-17 growth, Alamar Blue fluorescence, 48 h; at 26 µM (top of the series)
In short: (§1)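 Buffer or medium: RPMI 1640, MOPS-buffered, with added uridine and glucose. Incubation: 48 h static growth at 37 °C, then 2 h Alamar Blue. Technique: Alamar Blue fluorescence. Control set: amphotericin B 10 µM as positive control.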

SMILES	activity change, negative = inhibition
CCOC(=O)N1C(=O)C2(CCOCC2)N(c2ccc(C)cc2)C1=S	0.474% (inactive)
CCOC(=O)N1C(=S)NC(=O)C12CCCCC2	8.62% (inactive)
CCOC(=O)N1C(=O)C2(CCCC2)N(c2ccc(C)cc2)C1=S	1.68% (inactive)
CCCCN1C(=O)N(c2ccc(C)cc2)C2(CCCCC2)C1=O	9.41% (inactive)
CC(C)N1C(=S)NC(=O)C12CCCCC2	-18.9% (inactive)
Cc1ccc(N2C(=O)C3(CCCCC3)NC2=S)cc1	5.29% (inactive)
Cc1ccc(N2CC(=O)NC2=O)cc1	-8.61% (inactive)
Cc1ccc(N2C(=S)NC(=O)C2(C)C)cc1	2.64% (inactive)
Cc1ccc(N2C(=S)N(S(C)(=O)=O)C(=O)C23CCCCC3)cc1	3.7% (inactive)
Cc1ccc(N2C(=S)N(C)C(=O)C23CCCCC3)cc1	-21% (inactive)
CCOC(=O)N1C(=O)C2(CCCCC2)N(c2ccc(CC)cc2)C1=S	-31.8% (inactive)
O=C1NC(=S)NC12CCCCC2	2.58% (inactive)
CCCc1ccc(N2C(=S)N(C(=O)OCC)C(=O)C23CCCCC3)cc1	-11.5% (inactive)
CCOC(=O)N1C(=O)C2(CCCCC2)N(c2ccc(C(C)C)cc2)C1=S	8.52% (inactive)
CCCCN1C(=O)C2(CCCCC2)N(c2ccc(C)cc2)C1=S	-7.78% (inactive)
CCCOC(=O)N1C(=O)C2(CCCCC2)N(c2ccc(C)cc2)C1=S	17.3% (inactive)
Cc1ccc(N2C(=O)N(C)C(=O)C23CCCCC3)cc1	0.531% (inactive)

SMILES	activity change, negative = inhibition
CCOC(=O)N1C(=S)N(c2ccc(C)cc2)C2(CCCCC2)C1=NCc1ccccc1	5.9% (inactive)
CCOC(=O)N1C(=O)C2(CCCCC2)NC1=S	-0.208% (inactive)
CCOC(=O)N1C(=O)C(C)(C)N(c2ccc(C)cc2)C1=S	11.1% (inactive)
Cc1ccc(N2C(=S)NC(=O)C23CCCCC3)cc1	-4.65% (inactive)
O=C1NC(=S)N(Cc2ccccc2)C12CCCCC2	0.955% (inactive)
Cc1ccc(N2C(=O)C(=O)NC2=S)cc1	5.65% (inactive)
O=C1NC(=S)N(c2ccc(F)cc2)C12CCCCC2	-18.2% (inactive)
Cc1ccc(N2C(=S)NC(=O)C23CCCC3)cc1	4.84% (inactive)
Cc1ccc(N2C(=O)NC(=O)C23CCCCC3)cc1	5.65% (inactive)
CCOC(=O)N1C(=S)N(c2ccc(C)cc2)C(=O)C12CCCCC2	3.4% (inactive)
Cc1ccc(N2C(=S)N(C(=O)Oc3ccccc3)C(=O)C23CCCCC3)cc1	1.41% (inactive)
CCOC(=O)N1C(=O)C2(CCC2)N(c2ccc(C)cc2)C1=S	13.1% (inactive)
Cc1ccc(N2C(=S)N(C(=O)OC(C)C)C(=O)C23CCCCC3)cc1	7.31% (inactive)
CCCC(=O)N1C(=O)C2(CCCCC2)N(c2ccc(C)cc2)C1=S	8.69% (inactive)
CCOC(=O)N1C(=O)C2(CCCCC2)N(C(C)C)C1=S	-6.94% (inactive)
Cc1ccc(N2C(=S)N(C(=O)OCc3ccccc3)C(=O)C23CCCCC3)cc1	5.07% (inactive)

Tested on: C. albicans CaCi-17 growth, Alamar Blue fluorescence, 48 h
Test: as above
Details: not given
In short: as §1

SMILES	AC50
CCOC(=O)N1C(=O)C2(CCCCC2)N(c2cccc(C)c2)C1=S	8.16 µM
CCOC(=O)N1C(=O)C2(CCCCC2)N(c2ccc(C(C)(C)C)cc2)C1=S	> 52 µM (inactive)
CCOC(=O)N1C(=O)C2(CCCCC2)N(c2ccc(F)cc2)C1=S	0.946 µM
CCOC(=O)N1C(=O)C2(CCCCC2)N(c2ccc(C)cc2)C1=S	8.5 µM and 9.7 µM
CCOC(=O)N1C(=O)C2(CCCCC2)N(c2ccc(C(F)(F)F)cc2)C1=S	16.2 µM
Cc1ccc(N2C(=S)N(C)C(=O)C23CCCCC3)cc1	> 52 µM (inactive)
CCOC(=O)N1C(=O)N(c2ccc(C)cc2)C2(CCCCC2)C1=O	> 52 µM (inactive)
CCOC(=O)N1C(=O)C2(CCCCC2)N(c2ccccc2C)C1=S	23.9 µM
CCOC(=O)N1C(=O)C2(CCCCC2)N(c2ccc(-c3ccccc3)cc2)C1=S	> 52 µM (inactive)
O=C1NC(=S)N(c2ccccc2)C12CCCCC2	> 52 µM (inactive)
Cc1ccc(N2C(=S)NC(=O)C23CCOCC3)cc1	> 52 µM (inactive)
CC1/C=C/C=C\C=C\C=C\C=C\C=C\C=C\C(O[C@H]2OC(C)C(O)C(N)C2O)CC2OC(O)(CC(O)CC(O)C(O)CCC(O)CC(O)CC(=O)OC(C)C(C)C1O)CC(O)C2C(=O)O (some centres not stated)	0.0301 µM
Cc1ccc(N2C(=S)NC(=O)C23CCC3)cc1	> 52 µM (inactive)
CCOC(=O)N1C(=O)C2(CCCCC2)N(Cc2ccccc2)C1=S	22.8 µM
CCOC(=O)N1C(=O)C2(CCCCC2)N(c2ccc(C#N)cc2)C1=S	1.76 µM
CCOC(=O)N1C(=O)C2(CCCCC2)N(c2ccc(Cl)cc2)C1=S	1.37 µM
CCOC(=O)N1C(=O)C2(CCCCC2)N(c2ccccc2)C1=S	4.15 µM
COC(=O)N1C(=O)C2(CCCCC2)N(c2ccc(C)cc2)C1=S	17.1 µM
Cc1ccc(N2CC(=O)NC2=S)cc1	> 52 µM (inactive)
